# Sampled rows, rich in hits. Any-hit rate of the full collection: about 1.4%.
# FN deposit inh – fibronectin deposition inhibition; AH1F fibroblasts, Alexa488-fibronectin deposition fluorescence, overnight; inhibition, % at 12.6 µM; 0.086% of 350,000 active; AID 743247;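 active means mean inhibition across replicates of 30% or more, regardless of how many single replicates reach that level; inconclusive means mean under 30% yet at least half of replicates reach 30%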
#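 Material – AH1F fibroblast monolayer, labelled fibronectin deposition · Reagent – labelled fibronectin 24 nM · Timing – 1 h adhesion, overnight exposure · Measured by – fluorescence at 485 nm excitation, 525 nm emission · Read-out – inhibition of fibronectin deposition signal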
# HIV Env fusion – blocks HIV Env-driven cell-cell fusion | 1.1% of 360,000 active | inhibition, % at 12.3 µM | HeLa-JRFL Env/CEM21 cell fusion, luciferase;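 active means mean replicate inhibition score of at least 50 and every replicate individually at or above 50; inconclusive means only one of the two criteria met; inactive means mean below 50 and not all replicates reaching 50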
# GSIS activator – GLuc luminescence reporter in INS-1E cells, primary screen for activators of glucose-dependent secretion of insulin; activation, % at 16.6 µM; 0.61% of 370,000 active; INS-1E GLuc reporter insulin secretion, 2-3 h;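 active means lowest replicate activation of at least 40%, so every replicate reaches that level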
# PDI turbidity – PDI (human) enzyme inhibition | 0.052% of 350,000 active | inhibition, % at 10 µM | P07237 | AID 588391 | PDI insulin aggregation turbidity, A650, 90 min;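 active means mean inhibition across replicates of 30% or more, whatever share of single replicates reach that level; inconclusive means mean inhibition below 30% while every single replicate reaches 30%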
# Target sequence (P07237 whole entry, looked up): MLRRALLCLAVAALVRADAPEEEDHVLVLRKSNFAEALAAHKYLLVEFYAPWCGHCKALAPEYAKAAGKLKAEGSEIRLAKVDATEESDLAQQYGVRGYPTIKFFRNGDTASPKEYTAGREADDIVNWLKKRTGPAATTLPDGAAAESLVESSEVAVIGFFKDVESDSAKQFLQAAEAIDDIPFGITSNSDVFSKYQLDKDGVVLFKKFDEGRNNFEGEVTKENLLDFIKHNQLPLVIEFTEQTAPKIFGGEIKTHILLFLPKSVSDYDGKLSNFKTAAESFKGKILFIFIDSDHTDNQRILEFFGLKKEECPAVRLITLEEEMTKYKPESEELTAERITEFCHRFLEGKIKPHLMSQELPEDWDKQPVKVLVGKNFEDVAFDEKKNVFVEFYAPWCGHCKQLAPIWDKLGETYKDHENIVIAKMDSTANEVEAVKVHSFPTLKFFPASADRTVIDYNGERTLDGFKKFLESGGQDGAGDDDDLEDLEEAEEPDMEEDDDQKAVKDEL
# ERp5 inh – blocks human ERp5 reductase activity on insulin | Q15084 | ERp5 insulin aggregation, absorbance 650 nm, 90 min | inhibition, % at 9.99 µM | 0.05% of 350,000 active | AID 651711;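 active means mean replicate inhibition above about 25%, with every replicate also reaching it, limit read from the data, passing the limit was not always enough; inconclusive means only one of those two criteria met; inactive means neither criterion met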
# A number is an active result; 0 = inactive; ? = inconclusive; - = no result given; [ ] = another dose, or the depositor's remark.
SMILES,FN deposit inh,HIV Env fusion,GSIS activator,PDI turbidity,ERp5 inh
CCN1C(=O)[C@H]2[C@@H](c3ccc(C)cc3)N3C(=O)N(c4ccc(C(F)(F)F)cc4)C(=O)[C@@]3(CC(C)C)[C@H]2C1=O,0,114.9,0,0,0
COc1ccc(S(=O)(=O)Nc2ccc3c(c2)CC(=O)N([C@@H](C)CO)C[C@H](C)[C@H](CN(C)S(=O)(=O)c2ccccc2)O3)cc1,-,66.0[16.7 µM],0,-,-
O=C(CN1C(=O)c2ccccc2C1=O)NCC1CCCO1 (stereo not given),-,-,-,0,-
COCC(=O)Nc1ccc2c(c1)C(=O)N(C)C[C@H](OC)[C@H](C)CN(C(=O)Cc1ccccn1)[C@H](C)CO2,0,-,0,-,0
CO[C@@H]1CN(C)C(=O)c2ccc(NS(C)(=O)=O)cc2OC[C@@H](C)N(C(=O)C2CCCCC2)C[C@H]1C,0,66[16.7 µM],0,-,0
Cc1ccc2nc(-c3cccc(Br)c3)c(Cc3cccc(Cl)c3)n2c1,0,0,-,-,25
COc1ccc(CNC(=O)N(C)C[C@H]2OCc3ccccc3-c3ccccc3C(=O)N([C@H](C)CO)C[C@@H]2C)cc1,0,71.8[16.7 µM],0,-,0
CCCCCCCCN1C(=O)[C@@H](CC(=O)NCc2ccc(OC)c(OC)c2)C[C@@]2(C(=O)OC)C1=C[C@H](C1CCCC1)O[C@@H]2C,0,0,-,-,0
Cc1onc(-c2c(F)cccc2Cl)c1C(=O)OCC(=O)NC(N)=O,0,0,-,0,0
COc1ccc(C(=O)Nc2ccc3nc(N4CCOCC4)sc3c2)cc1OC,0,-,0,0,0
COc1ccc([C@H]2CC(=O)C=C(c3ccc(C(=O)O)cc3)C2)cc1OC,0,0,90.9,0,0
Cn1cnc(S(=O)(=O)N[C@H]2CC[C@@H](CC(=O)Nc3ccc(-c4ccccc4)cc3)O[C@@H]2CO)c1,-,0,0,-,0
COCCCNC(=O)c1cccc2c(-c3ccc(OC)cc3C)coc12,0,-,0,0,0
CCC(=O)N1[C@H](CO)[C@H]2c3ccccc3N(C(=O)NC(C)C)C[C@H]21,-,-,0,-,0
CNC(=O)C[C@@H]1CC[C@H]2[C@@H](COc3ccc(NC(=O)c4cccc(OC)c4)cc3C(=O)N2C)O1,0,0,0,-,0
CC=Cc1ccc2n(c1=O)C[C@@H]1[C@@H](CO)[C@H](C(=O)NCC3CCCCC3)N(C(C)=O)[C@H]21 (mixture of isomers),-,-,0,-,0
COc1ccc(-n2sc3ccc(F)cc3c2=O)cc1,0,0,0,0,0
CS(=O)(=O)c1ccc2nc(NC(=O)Nc3ccc(Cl)c(Cl)c3)sc2c1,0,0,260.3,0,-
C[C@H]1CN([C@@H](C)CO)C(=O)c2cc(NS(C)(=O)=O)ccc2O[C@@H]1CN(C)Cc1ccc(Cl)c(Cl)c1,-,61.7[16.7 µM],0,-,0
COc1cc(OC)cc(C(=O)Nc2cccnc2)c1,0,0,0,0,0
COc1cccc(NC(=O)N(C)C[C@@H]2OCc3ccccc3-c3c(n(C)c4ccccc34)C(=O)N([C@@H](C)CO)C[C@@H]2C)c1,0,57.4[16.7 µM],0,-,0
Cc1noc(C)c1NC(=O)Nc1cccc2c1O[C@H](CN(C)C(=O)Nc1ccc(F)cc1)[C@@H](C)CN([C@@H](C)CO)C2=O,-,0,0,-,-
CCOC(=O)C1=C(COC(=O)/C=C/c2cccc(OC)c2OC)NC(=O)NC1C (stereo not given),0,0,57,0,0
CCc1ccc(C2=NNC(=Nc3cccc(S(=O)(=O)N(C)C)c3)SC2)cc1,0,80.0,-,0,0
CNC[C@H]1Oc2c(NC(=O)Nc3ccc(C(F)(F)F)cc3)cccc2C(=O)N([C@@H](C)CO)C[C@H]1C,0,63.4[16.7 µM],0,-,0
COc1cc(/C=C/C(=O)OCC(=O)NC(=O)C2COc3ccccc3O2)ccc1OC(F)F (stereo not given),0,-,45.0,0,0
COc1ccc(S(=O)(=O)N(C)C[C@H]2OCCCC[C@H](C)Oc3ccc(NS(=O)(=O)c4ccc(F)cc4)cc3C(=O)N([C@@H](C)CO)C[C@H]2C)cc1,0,0,0,-,0
Nc1nc(N)c2cc(Sc3ccc(Cl)cc3)ccc2n1,0,0,186.8,0,0
COC(=O)[C@]12C[C@H](CC(=O)NCc3cccc(C(F)(F)F)c3)C(=O)N(CCc3ccc(OC)c(OC)c3)C1=C[C@H](C(C)(C)C)O[C@@H]2C,0,0,-,-,0

# Source: PubChem (Broad Institute)
